Kir21 inh: inhibitors of mouse Kir2.1 inward-rectifier potassium channel. HEK293-Kir2.1, FluxOR thallium flux fluorescence; active compounds read low. B-score at 10 µM. 310,000 compounds, 0.85% hits. AID 1672;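 active = fluorescence ratio B-score at or below minus 3 SD of library scores, with starting-brightness B-score within 2 SD, cut at about -4.2 in these data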;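 note: channel flux triggered by added potassium and thallium sulfate stimulus; B-score of peak minus minimum fluorescence over baseline after thallium stimulus; more negative B-score means stronger Kir2.1 block with less thallium influx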
KCNK3 block: human KCNK3 channel inhibition, primary screen; O14649; CHO-KCNK3 thallium flux, FluxOR fluorescence; active compounds read low; B-score at 10 µM; 340,000 compounds, 0.84% hits; AID 602410;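 active = B-score under library mean minus 4 SD, starting fluorescence ratio at most library mean plus 5 SD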;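 note: more negative B-score means stronger inhibition of thallium flux through KCNK3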
KCNK9 inh: inhibitors of human KCNK9 two-pore domain potassium channel; HEK293 KCNK9, FluxOR thallium flux fluorescence; active compounds read low; 310,000 compounds, 1.2% hits; B-score at 10 µM; Q9NPC2;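 active = ratio B-score over 3 SD below the library mean, with starting fluorescence within 5 SD of its mean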;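 note: negative B-score means less thallium flux so channel inhibition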
Target sequence (Q9NPC2 whole entry, looked up, the tested form may be a part): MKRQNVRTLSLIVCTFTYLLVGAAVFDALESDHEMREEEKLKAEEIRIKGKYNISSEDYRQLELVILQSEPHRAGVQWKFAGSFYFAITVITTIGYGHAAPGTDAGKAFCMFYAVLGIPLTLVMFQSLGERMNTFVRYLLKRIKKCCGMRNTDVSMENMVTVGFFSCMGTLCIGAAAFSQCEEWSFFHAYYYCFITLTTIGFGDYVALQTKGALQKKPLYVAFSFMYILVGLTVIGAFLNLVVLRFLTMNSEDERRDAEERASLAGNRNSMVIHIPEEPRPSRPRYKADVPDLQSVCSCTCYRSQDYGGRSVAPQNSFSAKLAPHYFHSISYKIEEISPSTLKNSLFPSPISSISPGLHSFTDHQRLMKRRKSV
hERG rescue: hERG (human) protection from proarrhythmic block. activation (rescue from dofetilide block), less the hit threshold, % at 10 µM. 310,000 compounds, 0.51% hits. CHO-hERG, FluxOR thallium flux, dofetilide IC70 present. Q12809;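 active = activation above the mean of controls blocked by dofetilide plus 5 SD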;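 note: thallium influx through hERG after potassium depolarization seen as dye fluorescence rise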
KCNQ1 block: inhibitors of human KCNQ1 potassium channel; P51787; CHO-K1 KCNQ1, FluxOR thallium flux fluorescence; active compounds read high; B-score at 10 µM; 310,000 compounds, 1.3% hits;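 active = compounds whose thallium flux B-score, printed positive for inhibition, exceeds three library SD while starting fluorescence stays within three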;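 note: channel opened by potassium depolarization with thallium stimulus after 20 min compound exposure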
KCNQ1 act: potentiates or activates the human KCNQ1 potassium channel; P51787; CHO-K1 KCNQ1, thallium flux FluxOR fluorescence; active compounds read high; B-score at 10 µM; 310,000 compounds, 0.35% hits;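 active = fluorescence ratio B-score, a plate-corrected score, at least three library SD, with initial intensity B-score within 5 SD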
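Assay system: CHO-K1 cells stably expressing KCNQ1. Medium: assay buffer for compound exposure, DMSO matched across wells. Timing: 37 °C overnight plating, 90-min dark dye load, 20-min compound pretreatment. Signal: kinetic FluxOR fluorescence, 10 s baseline plus 110 s post-stimulus.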
KCNK9 block conf: human KCNK9 inhibitor confirmation; shares compounds with KCNK9 inh; HEK293 KCNK9 cells, FluxOR thallium flux fluorescence; inhibition, % at 10 µM; 4,900 compounds, 43% hits; AID 492992;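 active = thallium signal inhibited by more than 5 SD of the compound-free buffer control wells, on both duplicate plates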;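 note: 0% = assay buffer control wells without compound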
Kir2-1 spec: tests whether KCNK9 modulators also affect mouse Kir2.1. inhibition, % at 10 µM. AID 492993. Kir2.1 cells, FluxOR thallium flux fluorescence. 4,900 compounds, 4% hits. shares compounds with KCNK9 inh;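 active = thallium signal drop more than 5 SD beyond the mean of the no-compound control wells, seen in both duplicate plates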;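 note: signal is fluorescence rise after thallium addition divided by baseline fluorescence; plate controls were assay buffer only for no effect and full block by chlorpromazine control for full effect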
KCNK9 uninduced: non-induced cell nonspecific activity of KCNK9 modulators; AID 492997; shares compounds with KCNK9 inh; non-induced KCNK9-HEK293, FluxOR thallium flux; inhibition, % at 10 µM; 4,900 compounds, 40% hits;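 active = thallium signal drop beyond 5 SD of the untreated control mean, on both duplicate plates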;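 note: plate controls were buffer only IC0 wells for no effect and SID17386958 at its maximal inhibitory level for full effect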
Numbers without * were called inactive; i = inactive; · = no result shown. Only some compounds are listed: those with a hit (about 3.7% of all), similar ones and a draw of the others.

SMILES | Kir21 inh | KCNK3 block | KCNK9 inh | hERG rescue | KCNQ1 block | KCNQ1 act | KCNK9 block conf | Kir2-1 spec | KCNK9 uninduced
O=c1[nH]c(NNC(=S)NCc2ccccc2)nc2c1C1(CCCCC1)Cc1ccccc1-2 | 0.14 | i | i | -6 | i | i | 36%* | i | i
Cc1cc(C(=O)OC(C)C(=O)Nc2nc(-c3ccccc3)cs2)c(C)o1 (stereo not given) | -0.07 | i | i | -8 | i | i | i | i | i
CCC[C@@H]1CCCC/C=C\CCCC(=O)OCCN1C(=O)OC(C)(C)C | · | i | · | · | · | · | · | · | ·
CCn1c(C(=O)N2CCCC(C(=O)NCCCc3ccccc3)C2)cc2sccc21 (stereo not given) | -0.73 | i | i | -9 | i | i | i | i | i
O=C1CCC(C(=O)OCc2nnc(-c3ccccc3)o2)=NN1 | 0.64 | i | i | -12 | i | i | · | · | ·
O=C(CC1C(=O)NCCN1Cc1ccccc1C(F)(F)F)NC1CCC1 (stereo not given) | 2.2 | i | i | -5 | i | i | · | · | ·
O=C(COc1ccc(Cl)cc1Cl)NCC1(N2CCOCC2)CCCCC1 | · | i | · | · | · | · | · | · | ·
Cc1nn(-c2ccc(N3CCOCC3)nn2)c(C)c1CCC(=O)N1CCN(C)CC1 | -0.13 | i | i | -3 | i | i | · | · | ·
COc1ccc2c(c1C)CCC(C)(C#N)C2=O (stereo not given) | · | i | · | · | · | · | · | · | ·
CN(C)CCCN1c2ccccc2Sc2ccccc21 | -2.1 | i | i | -4 | i | i | · | · | ·
CCCOc1ccc(-c2c(C(=O)N/N=C/C3CCCCC3)nnn2-c2nonc2N)cc1 | 2.5 | i | i | -5 | i | i | · | · | ·
O=C(Cc1cn(Cc2cccc(Cl)c2)c2ccccc12)N1CCCCCC1 | 2.2 | i | -11* | -11 | i | i | 54%* | 36%* | 38%*
N#Cc1c(NC(=O)CSc2n[nH]c(N)n2)oc(-c2ccccc2)c1-c1ccccc1 | -0.85 | i | i | -5 | i | i | · | · | ·
CC(=O)Nc1cccc(C(=O)OC(C)C(=O)NC(=O)NC2CCCCC2)c1 (stereo not given) | 0.12 | i | i | -6 | i | i | · | · | ·
COc1ccc(-c2csc3nc[nH]c(=O)c23)cc1OC | -0.48 | i | i | -3 | i | i | · | · | ·
Cc1ccc(S(=O)(=O)N2CCCCC2)cc1NC(=O)c1c(-c2ccccc2)noc1C | · | i | · | · | · | · | · | · | ·
COc1cccc(C(=O)C2CCCN(Cc3ccc(OC)c(Cn4cncn4)c3)C2)c1 (stereo not given) | 1.4 | i | i | -15 | i | i | · | · | ·
Cc1ccc(C(=O)NCC(=O)OCC(=O)c2c(N)n(C)c(=O)n(C)c2=O)cc1C | · | i | · | · | · | · | · | · | ·
C=CCOc1ccc(/C=C2\SC(=S)N(NS(=O)(=O)c3ccc(C)cc3)C2=O)cc1 | -1.3 | i | i | -4 | i | 24* | i | i | i
O=C(NCc1ccco1)c1cc(S(=O)(=O)N2CCCc3ccccc32)ccc1Cl | -0.17 | i | i | -11 | i | i | i | i | i
COc1cc(CNCc2cc(OC)ccc2OC)cc(OC)c1 | -0.95 | i | i | 2 | i | i | · | · | ·
COc1ccc(C)cc1NC(=O)CN(Cc1nnc(-c2ccc(Cl)cc2)o1)C1CCCC1 | 2.2 | i | -12* | -18 | i | i | 36%* | i | 32%*
N#CCSc1ccccc1NC(=O)COC(=O)CCNC(=O)c1ccc([N+](=O)[O-])cc1 | · | i | · | · | · | · | · | · | ·
CC1=NN(c2ccccc2)C(=O)/C1=C\c1ccc(Oc2ccc([N+](=O)[O-])cc2[N+](=O)[O-])cc1 | 1.8 | i | i | 0 | i | i | i | i | i
O=C(O)CN1C(=O)/C(=C\c2cccc(OCc3ccc(Cl)cc3Cl)c2)SC1=S | -1.9 | i | i | -2 | i | i | i | i | i
SMILES | Kir21 inh | KCNK3 block | KCNK9 inh | hERG rescue | KCNQ1 block | KCNQ1 act | KCNK9 block conf | Kir2-1 spec | KCNK9 uninduced
Cc1cc(N2CCC(C(=O)NC3CC3)CC2)nc(-c2ccccc2)n1 | -0.09 | i | i | -7 | i | i | · | · | ·
CCOC(=O)c1c(NC(=O)CN2C(=O)NC3(CCC(C)CC3)C2=O)sc(C)c1-c1ccc(C)cc1 (stereo not given) | 2.5 | i | i | -7 | i | i | · | · | ·
O=C(O)CN1C(=O)/C(=C\c2cc(Br)ccc2OCc2ccccc2F)SC1=S | 2.2 | i | i | -9 | i | i | i | i | i
Cn1nc(-c2ccc(N3CCCCC3)c(NC(=O)c3ccco3)c2)c2ccccc2c1=O | -0.43 | i | -15* | -13 | i | i | 73%* | i | 36%*
CCOC(=O)CN(C(=O)COc1nc(-c2ccccc2)cc(C)c1C#N)c1ccc(C)cc1 | -0.94 | i | i | -10 | i | i | i | i | i
COc1ccc(N2CCN(C(=O)c3cc(S(=O)(=O)N4CCCCCC4)ccc3OC)CC2)cc1 | · | i | · | · | · | · | · | · | ·
O=C(CC(Nc1ccc(F)cc1)c1ccccc1)c1ccccc1 (stereo not given) | -0.99 | i | -11* | -9 | i | i | i | i | i
CCOC(=O)c1sc(NC(=O)CSc2nc3cccnc3n2C)nc1C | 1.5 | i | i | -3 | i | i | · | · | ·
CC(C)C[C@H]1CNC(=S)N1CC1CCN(CCCC2CCCCC2)CC1 | · | i | · | · | · | · | · | · | ·
CCCCN1C(=O)C(=O)N(CC(=O)Nc2sc(C)c(C)c2C(=O)OC)C1=O | · | i | · | · | · | · | · | · | ·
COCCn1c(C)cc(C(=O)COC(=O)c2c(C)nn(Cc3ccccc3)c2C)c1C | -1.1 | i | i | -6 | i | i | i | i | i
O=C(c1cnc(Cl)c(Cl)c1)N1CCC(Cc2ccccc2)CC1 | -0.05 | i | i | -8 | i | i | i | i | i
COc1ccc(CNC(=O)CCN2C(=S)NC(C)(C)CC2C)cc1 (stereo not given) | -0.08 | i | i | -4 | i | i | · | · | ·
O=C(O)c1ccccc1C(=O)Nc1ccc(Oc2ccc3ccccc3c2)cc1 | -0.57 | i | i | -2 | i | i | i | i | i

Source: PubChem
